These results are taken from ChEMBL document CHEMBL1140454, “Conformationally constrained analogues of 2-arachidonoylglycerol” (Bioorg Med Chem Lett, 2007).

Structures are written as SMILES. pKi: −log10 of the molar value.

Assay [1] concerns the target T1, Fatty-acid amide hydrolase 1 (Rattus norvegicus) (UniProt P97612).
T1 sequence (whole entry): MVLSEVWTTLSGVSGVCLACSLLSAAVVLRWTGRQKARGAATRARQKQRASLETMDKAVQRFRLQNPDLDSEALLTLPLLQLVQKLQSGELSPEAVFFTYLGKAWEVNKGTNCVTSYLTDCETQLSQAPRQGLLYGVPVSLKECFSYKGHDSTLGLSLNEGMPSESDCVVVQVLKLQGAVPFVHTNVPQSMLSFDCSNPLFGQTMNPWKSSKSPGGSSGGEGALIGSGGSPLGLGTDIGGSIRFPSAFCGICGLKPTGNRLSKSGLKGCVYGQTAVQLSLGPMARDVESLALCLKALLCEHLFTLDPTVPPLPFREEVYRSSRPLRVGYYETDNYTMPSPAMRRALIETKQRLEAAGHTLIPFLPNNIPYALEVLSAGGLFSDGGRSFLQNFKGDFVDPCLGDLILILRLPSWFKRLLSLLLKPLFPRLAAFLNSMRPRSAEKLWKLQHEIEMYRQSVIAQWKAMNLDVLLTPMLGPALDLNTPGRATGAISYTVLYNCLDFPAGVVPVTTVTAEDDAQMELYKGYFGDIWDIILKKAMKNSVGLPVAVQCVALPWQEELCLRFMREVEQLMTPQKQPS
Description: Activity of partially purified Sprague-Dawley rat FAAH assessed as substrate hydrolysis.

The target of assay [2] is T2, Monoglyceride lipase (Rattus norvegicus) (UniProt Q8R431).
T2 sequence (whole entry): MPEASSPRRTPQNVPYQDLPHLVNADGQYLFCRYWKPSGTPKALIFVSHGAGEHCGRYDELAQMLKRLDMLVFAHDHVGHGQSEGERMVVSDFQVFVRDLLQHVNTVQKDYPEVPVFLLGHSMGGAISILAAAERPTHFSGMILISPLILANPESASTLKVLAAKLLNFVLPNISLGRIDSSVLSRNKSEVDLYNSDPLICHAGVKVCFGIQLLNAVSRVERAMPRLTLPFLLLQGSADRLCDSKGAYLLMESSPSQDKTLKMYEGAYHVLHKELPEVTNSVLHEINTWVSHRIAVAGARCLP
Briefly: Activity of partially purified Sprague-Dawley rat MGL assessed as substrate hydrolysis.

The target of a further assay is Cannabinoid receptor 2 (Mus musculus, UniProt P47936). Briefly: Displacement of [3H]CP-55940 from mouse spleen CB2 receptor. The class given is tissue-based. In short, it runs like this:
(§1)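 Competition-equilibrium binding against [3H]CP55940, using rat brain membranes for CB1 and mouse spleen membranes for CB2. Some CB1 runs used membranes pretreated with PMSF. IC50 came from nonlinear regression and Ki was calculated from IC50. Points were run in duplicate, with values from single experiments.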
In general terms: Loss of bound radioactivity is the signal in a displacement assay; it reports binding, not function.

The target of a further assay is Cannabinoid receptor 1 (Rattus norvegicus, UniProt P20272). Description: Displacement of [3H]CP-55940 from rat brain CB1 receptor. In a few lines:
as §1

Chain of Cannabinoid receptor 2 (P47936 whole entry): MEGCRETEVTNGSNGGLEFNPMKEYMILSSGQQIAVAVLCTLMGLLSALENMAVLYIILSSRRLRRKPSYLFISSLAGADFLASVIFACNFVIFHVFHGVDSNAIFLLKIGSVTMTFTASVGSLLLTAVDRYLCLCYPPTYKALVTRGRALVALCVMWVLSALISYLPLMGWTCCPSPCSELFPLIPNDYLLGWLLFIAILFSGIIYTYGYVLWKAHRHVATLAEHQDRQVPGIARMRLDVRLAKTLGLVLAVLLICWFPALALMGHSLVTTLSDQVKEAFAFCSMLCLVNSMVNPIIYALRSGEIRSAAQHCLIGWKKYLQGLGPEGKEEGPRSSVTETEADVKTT
Chain of Cannabinoid receptor 1 (P20272 whole entry): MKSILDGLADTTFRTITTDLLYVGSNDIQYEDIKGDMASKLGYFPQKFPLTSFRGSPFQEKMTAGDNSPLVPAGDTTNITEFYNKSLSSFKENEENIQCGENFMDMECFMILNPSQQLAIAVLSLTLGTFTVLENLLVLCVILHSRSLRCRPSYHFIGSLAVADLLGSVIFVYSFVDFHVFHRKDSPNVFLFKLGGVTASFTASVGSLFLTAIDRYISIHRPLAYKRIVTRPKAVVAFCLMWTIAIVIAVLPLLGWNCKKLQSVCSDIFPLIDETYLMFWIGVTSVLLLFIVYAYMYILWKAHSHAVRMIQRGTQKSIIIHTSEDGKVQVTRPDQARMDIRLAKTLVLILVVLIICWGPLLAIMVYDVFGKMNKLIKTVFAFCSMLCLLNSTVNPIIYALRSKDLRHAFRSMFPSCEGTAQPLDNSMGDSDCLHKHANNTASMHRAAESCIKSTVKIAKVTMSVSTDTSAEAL

Turning to `CCCCC/C=C\C/C=C\C/C=C\C/C=C\CCCC(=O)OC1C(O)CCCC1O` (single isomer, unassigned; (+)) [listing 1 of 2 here], the hydrolysis in assay [1] stood at 88%; in assay [2] it was 10%. Consider `CCCCC/C=C\C/C=C\C/C=C\C/C=C\CCCC(=O)OC1C(O)CCCC1O` (single isomer, unassigned; (-)) [listing 1 of 2 here], for which the results for the negative-log Ki (pKi) at Cannabinoid receptor 2 and at Cannabinoid receptor 1 were 5.92 and 6.11, respectively. The matching figures for `CCCCC/C=C\C/C=C\C/C=C\C/C=C\CCCC(=O)OC1C(O)CCCC1O` (single isomer, unassigned; (+)) [listing 2 of 2 here]: 6.43 and 6.44. As to `CCCCC/C=C\C/C=C\C/C=C\C/C=C\CCCC(=O)OC(CO)CO`, the figures for the hydrolysis in assay [1] and in assay [2] were 100% and 74%, respectively.

For the compound `CCCCC/C=C\C/C=C\C/C=C\C/C=C\CCCC(=O)O[C@H]1[C@H](O)CCC[C@@H]1O`, the figures for the hydrolysis in assay [1] and in assay [2] were 78% and 19%, respectively. For the compound `CCCCC/C=C\C/C=C\C/C=C\C/C=C\CCCC(=O)OC1C(O)CCCC1O` (single isomer, unassigned; (-)) [listing 2 of 2 here], the hydrolysis in assay [1] stood at 88%; in assay [2], 13%. For `CCCCC/C=C\C/C=C\C/C=C\C/C=C\CCCC(=O)OC1C(O)CCCC1O` (racemic), in that order: 100% and 1%. Consider `CCCCC/C=C\C/C=C\C/C=C\C/C=C\CCCC(=O)OC1C(=O)CCCC1O` (racemic; form 2), for which the hydrolysis came out at 100% in assay [1] and 8% in assay [2]. For `CCCCC/C=C\C/C=C\C/C=C\C/C=C\CCCC(=O)OC1C(=O)CCCC1O` (racemic; form 1) [listing 1 of 2 here], in that order: 91% and 48%.

As to `CCCCC/C=C\C/C=C\C/C=C\C/C=C\CCCC(=O)O[C@@H]1[C@H](O)CCC[C@@H]1O`, the hydrolysis in assay [1] and in assay [2] was 2% in each case. With `CCCCC/C=C\C/C=C\C/C=C\C/C=C\CCCC(=O)OC1C(=O)CCCC1O` (racemic; form 1) [listing 2 of 2 here], the pKi (as a rule, the Ki on a negative log10 scale, so that one unit is a factor of ten) at Cannabinoid receptor 2 was 6.39.
